Laboratory results: paper PMC7709139 (Molecular imaging, 2015)
Numbered stars: 1 amine (or outer) side, 2 acyl side, 3 side chain; on linkers, the order of the positions; unused ones are H or OH. Bridge positions count the residues as written; N and C are the ends. Side chains are listed from the residue outwards. Ends that are not written are not given here. Peptide text beside a SMILES is read from it. * marks the point of attachment. X1 = CC(=NO)C(C)(C)NCCC(CCNC(C)(C)C(C)=NO)CCN*; Glutaryl = O=C(CCCC(=O)[*:2])[*:1]

Tests used:
Met tyrosine kinase = conditions: cited from earlier work
MKN-45 xenografts [1] = experiment: Tumor weight and histologic grading; format: in vivo, athymic female nude mice (human MKN-45 tumor)
Outline: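 SPECT-imaged MKN-45 mice, given the Met TKI daily i.p. or vehicle, were euthanised after the last imaging session at 3 weeks. Tumours were weighed (> 0.5 g counted) and formalin-fixed, paraffin-embedded sections were stained with H&E (necrosis, graded up to +4 severe) or ApopTag (apoptosis).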

MKN-45 xenografts [2] = experiment: Longitudinal Cy5^⋆⋆-Met peptide fluorescence imaging during PHA 665752 treatment; format: in vivo, athymic female nude mice (human MKN-45 tumor); conditions: for decrease in Cy5^⋆⋆-Met fluorescent signal intensity in tumors vs vehicle: PHA 665752 5 days on/2 days off, n = 9, p < .05
MKN-45 xenografts [3] = experiment: Tumor weight and histologic grading, Cy5^⋆⋆-Met peptide imaged cohort; format: in vivo, athymic female nude mice (human MKN-45 tumor); conditions: treated
Outline: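 Fluorescence-imaged MKN-45 mice, given the Met TKI 5 days on/2 days off or vehicle, were euthanised after the last imaging session (18 or 25 days). Tumours were weighed (fraction > 0.5 g), fixed in 10% neutral-buffered formalin and paraffin-embedded. Sections were stained with H&E for necrosis and ApopTag for apoptosis, then graded. n = 9 per group.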

MKN-45 xenografts [4] = experiment: Tumor volume by 3D ultrasonography, [^99mTc]-Met peptide imaged cohort; format: in vivo, athymic female nude mice (human MKN-45 tumor); conditions: 15 mg/kg i.p. daily
Outline: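 After each weekly SPECT/CT session in the daily-dosed MKN-45 cohort (Met TKI 15 mg/kg i.p.), 3D ultrasonography was run at 40 MHz with a 0.076 mm step size. Tumour volume was obtained with a parallel ROI algorithm and expressed as % increase from baseline. n = 9 per group; groups were compared by Welch t-test (p < .05).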

[5] = tested on: human lung carcinoma cells; conditions: cited from earlier work
shed Met = experiment: Plasma shed Met electrochemiluminescent immunoassay; format: in vivo, human Met in mouse xenograft plasma; conditions: for slope plasma shed Met/tumor mass: PHA-treated
Outline: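 Blood was collected into EDTA tubes and centrifuged. Plasma was fast-frozen and stored at −70°C; samples from radiolabel-imaged mice were assayed after the radioactivity had decayed. Soluble Met ectodomain was measured by two-site electrochemiluminescent immunoassay with ruthenium-chelate-tagged detection antibody, against a recombinant Met ectodomain–IgG-Fc standard. Naive cohorts were sampled at 1–4 weeks, imaged cohorts at the end. Values were correlated with tumour mass by Spearman analysis, and slopes were given as ng/mL per g.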

MKN-45 xenografts [6] = experiment: Longitudinal [^99mTc]-Met peptide SPECT imaging during PHA 665752 treatment; format: in vivo, athymic female nude mice (human MKN-45 tumor); conditions: for decrease in [^99mTc]-Met peptide tumor uptake (%ID/g) vs vehicle: PHA 665752 15 mg/kg i.p. daily
Outline: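 Female nude mice carried s.c. MKN-45 xenografts, 30–50 mm³ at baseline. They received the Met TKI at 15 mg/kg i.p. in 5% DMSO:saline, or vehicle, daily for 3–4 weeks. SPECT/CT imaging was done 90 min after injection of ⁹⁹ᵐTc-labelled Met peptide, at baseline and then weekly. Tumour uptake was expressed as %ID/g normalised to a 20 g mouse. n = 9 per group; groups were compared by Welch t-test.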

[7] = tested on: gastric carcinoma cells (including MKN-45 cells); conditions: cited from earlier work
[8] = tested on: tumor responses to Met-targeted therapeutics; conditions: ref [19],[26],[47],[48], cited from earlier work
SNU-16 xenografts = experiment: in vivo; design: species or system athymic female nude mice (human SNU-16 tumor)
in vivo [9] = experiment: in vivo; design: species or system athymic female nude mice (human SNU-16 tumor); conditions: female, athymic nude (Ncr-nu/nu), mouse, iv, total radioactivity
MKN-45 xenografts [10] = experiment: in vivo; design: species or system athymic female nude mice (human MKN-45 tumor)
in vivo [11] = experiment: in vivo; design: species or system athymic female nude mice (human MKN-45 tumor); conditions: female, athymic nude (Ncr-nu/nu), mouse, iv, total radioactivity
Met (U87-MG cells) = experiment: Saturation binding, U87-MG cells; design: species or system human
Outline: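 U87-MG cells were grown in DMEM with 2 mM L-glutamine, 0.1 mM NEAA, 1 mM pyruvate and 10% FBS, then placed in tubes (0.2–1.0 × 10⁶ cells) on the assay day. Duplicates were incubated with 0.2–10 nM ⁹⁹ᵐTc-labelled Met peptide for 2 h at 4°C, with nonspecific binding defined by 10^−6.3 M unlabelled peptide. Pellets were washed twice with PBS and counted. MKN-45 cells were plated (0.2 × 10⁶/well) the day before and trypsinised for counting. Kd and Bmax came from one-site nonlinear fits.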

MKN-45 xenografts [12] = tested on: MKN-45 xenografts; design: species or system athymic female nude mice (human MKN-45 tumor); conditions: in vivo
[13] = tested on: extracellular domain of human Met; conditions: fluorescence polarization; cited from earlier work
MKN-45 xenografts [14] = format: in vivo, athymic female nude mice (human MKN-45 tumor); conditions: 60 minutes postinjection
U87-MG xenografts = experiment: in vivo; design: species or system athymic female nude mice (human U87-MG tumor)
in vivo [15] = experiment: in vivo; design: species or system athymic female nude mice (human U87-MG tumor); conditions: female, athymic nude (Ncr-nu/nu), mouse, iv, total radioactivity
[16] = biological target: T1, hepatocyte growth factor tyrosine kinase receptor (Met) (human (endogenous in MKN-45 and U87-MG), UniProt P08581 25-1390); experiment: radioligand binding
T1 sequence (P08581 25-1390): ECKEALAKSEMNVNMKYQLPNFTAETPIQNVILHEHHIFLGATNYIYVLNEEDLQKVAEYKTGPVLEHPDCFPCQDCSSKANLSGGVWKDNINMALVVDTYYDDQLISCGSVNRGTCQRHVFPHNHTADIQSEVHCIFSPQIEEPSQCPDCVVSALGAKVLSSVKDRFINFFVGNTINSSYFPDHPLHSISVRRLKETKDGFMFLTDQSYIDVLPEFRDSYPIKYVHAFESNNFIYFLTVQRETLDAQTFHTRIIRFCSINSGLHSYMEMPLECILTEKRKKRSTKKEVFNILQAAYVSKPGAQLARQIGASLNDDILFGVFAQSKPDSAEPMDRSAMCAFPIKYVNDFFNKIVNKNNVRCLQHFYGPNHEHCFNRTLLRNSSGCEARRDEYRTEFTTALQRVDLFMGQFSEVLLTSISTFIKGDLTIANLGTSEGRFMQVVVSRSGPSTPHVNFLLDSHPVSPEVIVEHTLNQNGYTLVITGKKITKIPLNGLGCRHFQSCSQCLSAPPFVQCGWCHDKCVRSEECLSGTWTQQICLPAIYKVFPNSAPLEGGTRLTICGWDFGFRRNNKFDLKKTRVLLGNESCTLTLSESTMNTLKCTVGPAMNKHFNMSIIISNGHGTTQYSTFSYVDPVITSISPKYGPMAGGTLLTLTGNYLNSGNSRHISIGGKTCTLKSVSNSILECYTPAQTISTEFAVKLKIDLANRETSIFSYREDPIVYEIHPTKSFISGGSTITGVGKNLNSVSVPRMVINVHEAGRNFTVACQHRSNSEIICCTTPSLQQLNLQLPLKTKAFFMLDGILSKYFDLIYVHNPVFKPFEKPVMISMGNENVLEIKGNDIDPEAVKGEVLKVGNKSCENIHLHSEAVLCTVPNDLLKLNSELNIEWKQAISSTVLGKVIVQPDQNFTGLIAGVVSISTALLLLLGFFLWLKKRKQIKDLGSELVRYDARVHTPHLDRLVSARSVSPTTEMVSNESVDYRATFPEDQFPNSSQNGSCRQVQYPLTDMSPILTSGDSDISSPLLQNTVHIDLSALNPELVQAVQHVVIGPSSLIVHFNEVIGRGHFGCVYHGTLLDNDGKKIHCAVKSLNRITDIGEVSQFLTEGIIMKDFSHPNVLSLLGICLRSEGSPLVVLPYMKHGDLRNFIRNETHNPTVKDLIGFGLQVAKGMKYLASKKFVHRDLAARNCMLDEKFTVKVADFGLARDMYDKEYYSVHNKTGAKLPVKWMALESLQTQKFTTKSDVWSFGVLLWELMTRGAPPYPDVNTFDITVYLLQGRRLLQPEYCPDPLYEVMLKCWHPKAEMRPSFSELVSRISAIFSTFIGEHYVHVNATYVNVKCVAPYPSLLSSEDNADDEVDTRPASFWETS

[17] = biological target: T1, hepatocyte growth factor tyrosine …; experiment: in vivo biodistribution with blocking

## Cc1[nH]c(/C=C2\C(=O)Nc3ccc(S(=O)(=O)Cc4c(Cl)cccc4Cl)cc32)c(C)c1C(=O)N1CCC[C@@H]1CN1CCCC1 [PHA 665752, (2R)-1-[[5-[(Z)-[5-[[(2,6-dichlorophenyl)methyl]sulfonyl]-1,2-dihydro-2-oxo-3H-indol-3-ylidene]methyl]-2,4-dimethyl-1H-pyrrol-3-yl]–carbonyl]-2-(1-pyrrolidinylmethyl) pyrrolidine]
Met tyrosine kinase
  tumorigenicity, apoptosis and necrosis: reduction of tumorigenicity accompanied with increases in apoptosis and necrosis
MKN-45 xenografts [1]; ApopTag, after 3 weeks PHA 665752
  tumors with moderately severe apoptosis: 22%
MKN-45 xenografts [1]; H&E, after 3 weeks PHA 665752 (vehicle also 78%)
  fraction of severely necrotic tumors: 78%
MKN-45 xenografts [1]; after 3 weeks PHA 665752
  fraction of tumors > 0.5 g: 44%
MKN-45 xenografts [2]; 25 days, n = 6 treated, 5 vehicle
  fluorescent signal intensity and tumor volume vs vehicle: these decreases were not significant
MKN-45 xenografts [2]; 11 days
  decrease in Cy5^⋆⋆-Met fluorescent signal intensity in tumors vs vehicle: 54%
MKN-45 xenografts [2]; 18 days
  decrease in Cy5^⋆⋆-Met fluorescent signal intensity in tumors vs vehicle: 55%
MKN-45 xenografts [3]; 18 or 25 days (vehicle 78%)
  tumors with minimal (1+) apoptosis: 33%
MKN-45 xenografts [3]; 18 or 25 days (vehicle 89%)
  tumors > 0.5 g: 78%
MKN-45 xenografts [4]; day 8, n = 9, not significant
  decrease in tumor volume vs vehicle: 25%
MKN-45 xenografts [4]; day 21, n = 9, p = .016
  decrease in tumor volume vs vehicle: 55%
[5]
  total surface Met expression: total surface Met expression increased
Shed Met; 1, 2, and 3 to 4 weeks after treatment
  increase in plasma shed Met (ng/mL per g tumor) vs vehicle: ~ 2 fold
Shed Met; imaged xenografts, n = 7 (vehicle 43.7)
  slope plasma shed Met/tumor mass: 77.7 (ng/mL)/(g)
Shed Met; nonimaged xenografts (vehicle 43.8)
  slope plasma shed Met/tumor mass: 77.5 (ng/mL)/(g)
MKN-45 xenografts [6]; MKN-45 xenografts
  tumor uptake of [^99mTc]-Met peptide after PHA 665752: significantly decreased as early as 1 week
MKN-45 xenografts [6]; day 8, n = 9, p = .005
  decrease in [^99mTc]-Met peptide tumor uptake (%ID/g) vs vehicle: 43%
MKN-45 xenografts [6]; day 21, n = 9, not significant
  decrease in [^99mTc]-Met peptide tumor uptake (%ID/g) vs vehicle: 25%
[7]
  drug resistance on prolonged exposure: acquired drug resistance associated with increased levels of Met
  extracellular Met expression: extracellular Met expression appeared unchanged
  inhibition of Met phosphorylation: pronounced inhibition of Met phosphorylation

## OC[C@H]1OC(O)[C@H]([18F])[C@@H](O)[C@@H]1O (some centres unmarked) [[^18F]FDG, [^18F]fluorodeoxyglucose]
[8]; Met intracellular kinase inhibition
  PET detection of tumor response to crizotinib: failed to detect tumor responses
[8]; mAb targeting the Met extracellular domain
  PET detection of tumor response to CE-355621: detected early tumor responses

## Cc1cn([C@H]2C[C@H]([18F])[C@@H](CO)O2)c(=O)[nH]c1=O [[^18F]FLT, [^18F]fluorothymidine]
[8]
  PET detection of tumor response to crizotinib and BAY 853474: detected a robust tumor response

## CC(=O)N[C@@H](C)C(=O)NCC(=O)N[C@@H](CO)C(=O)N[C@H]1CSSC[C@@H](C(=O)N[C@@H](Cc2ccc(O)cc2)C(=O)N[C@@H](CCC(=O)O)C(=O)N[C@H](C(=O)N[C@@H](CCC(=O)O)C(=O)NCC(=O)N[C@H](C(=O)NCC(=O)NCC(=O)NCC(=O)N[C@@H](CCCCNC(=O)CCCC(=O)NCCC(CCNC(C)(C)C(C)=NO)CCNC(C)(C)C(C)=NO)C(N)=O)[C@@H](C)O)[C@@H](C)O)NC(=O)[C@H](Cc2c[nH]c3ccccc23)NC(=O)[C@@H]2CSSC[C@H](NC(=O)[C@H](Cc3ccc(O)cc3)NC1=O)C(=O)N[C@@H](CO)C(=O)NCC(=O)N1CCC[C@H]1C(=O)N1CCC[C@H]1C(=O)N[C@@H](CCCNC(=N)N)C(=O)N[C@@H](Cc1ccccc1)C(=O)N[C@@H](CCC(=O)O)C(=O)N2 (some centres unmarked) [[^99mTc]-Met peptide, metal not drawn] (Ac-AGSCYCSGPPRFECWCYETEGTGGGK([Glutaryl-X1])-NH2; disulfide 4-16, 6-14; C-terminus assumed)
SNU-16 xenografts
  tumor to muscle ratio reduced vs MKN-45: 2-4 fold
  uptake in nontarget tissues: comparable to the MKN-45 xenografts
In vivo [9]
  tissue uptake at 0.5 h: 4.59 ± 0.5 %ID/g
  tissue uptake at 1 h: 2.61 ± 0.82 %ID/g
  tissue uptake at 2 h: 1.3 ± 0.34 %ID/g
MKN-45 xenografts [10]
  clearance: > 70%
  kidney to muscle ratio exceeding tumor to muscle ratio: 1.6-3 fold
  primary route of excretion: renal clearance as the primary route of excretion
In vivo [11]
  tissue to tissue ratio at 0.5 h: 9.8 ± 2.1
  tissue to tissue ratio at 1 h: 30.1 ± 3.3
  tissue to tissue ratio at 2 h: 49.6 ± 11.3
  tissue to tissue ratio at 3 h: 55.2 ± 13.4
Met (U87-MG cells); U87-MG cells (low Met), 2 hours at 4°C
  specific binding: < 40%
Met (U87-MG cells); U87-MG vs MKN-45 cells
  Bmax U87-MG lower than MKN-45: ~ 90 fold
MKN-45 xenografts [12]
  reduction in slope (%ID/g), larger vs smaller tumors: 2-3 fold
  slope (%ID/g) of total uptake per tumor vs tumor weight: 4.2 %ID/g
[13]
  IC50: ~200 nM
Shed Met; imaged vs nonimaged xenografts
  effect on shed Met plasma concentrations: does not appear to alter shed Met plasma concentrations
MKN-45 xenografts [14]
  visualization of MKN-45 tumors: clearly visualized at 60 minutes
U87-MG xenografts
  tumor to muscle ratio reduced vs MKN-45: 10-16 fold
In vivo [15]
  tissue uptake at 1 h: 1.19 ± 0.11 %ID/g
  tissue uptake at 2 h: 0.71 ± 0.15 %ID/g
  tissue uptake at 3 h: 0.58 ± 0.09 %ID/g

## Cys4–16, 6–14; Ac-Ala-Gly-Ser-Cys-Tyr-Cys-Ser-Gly-Pro-Pro-Arg-Phe-Glu-Cys-Trp-Cys-Tyr-Glu-Thr-Glu-Gly-Thr-Gly-Gly-Gly-Lys (bicyclic or more) [unlabeled Met peptide]
[13]
  IC50: 90 nM

B1: [^99mTc]-Met peptide (AH-113018) (peptide)
peptide: Ac-AGSCYCSGPPRFECWCYETEGTGGGK(cPn216)
modifications: disulfide 6-14, 4-16; also: 99mTc chelated by cPn216
[16]
  Kd: 3.31 nM

B2: unlabeled Met peptide (AH-111972 trifluoracetate salt [DX-1662]) (peptide)
peptide: Ac-AGSCYCSGPPRFECWCYETEGTGGGK
modifications: disulfide 6-14, 4-16; also: trifluoroacetate salt
[17]
  percent decrease of tumor to muscle ratio of [^99mTc]-Met peptide: 53%
